From PubChem
The entries come from a sample that favours hits as a whole.
GSH fluor: GSH bead compound fluorescence profile; 190,000 compounds, 0.25% hits; fluorescence (KMESF) at 10 µM; AID 1776; GSH beads flow cytometry, compound fluorescence 488/530 nm; active compounds read high; in the data active means fluorescence above about 89;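 further: glutathione beads carrying GST-tagged Bcl family fusion proteins plus one bare bead set; values are compound well signal with DMSO vehicle wells as background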
L major viab: reduces viability of Leishmania major promastigotes. resazurin fluorescence viability. inhibition, % at 10 µM. 200,000 compounds, 9% hits. AID 1063;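 further: promastigotes grown with compound for 44 hours at 28 °C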
PKD1 kinase inh: inhibitors of human PKD1 kinase. PKD1 kinase fluorescence polarization assay. inhibition, % (no concentration beside the values). 200,000 compounds, 0.056% hits. AID 797
Avidin bead fluor: avidin bead compound fluorescence profile | Avidin beads, compound fluorescence 488/530 nm, flow cytometry; active compounds read high | fluorescence (KMESF) at 10 µM | 220,000 compounds, 0.38% hits | AID 1775; in the data active means fluorescence above about 47
ABCB1 block: inhibitors of human ABCB1 transporter, ABCG2 counter-screen. P08183. CCRF-Adr cells, JC-1 efflux, flow cytometry. inhibition, % at 6.6 µM. 190,000 compounds, 0.067% hits. AID 1326; in the data active means inhibition above about 40%;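 further: 0% = vehicle and 100% = reference inhibitor; higher value means more JC-1 retained so stronger ABCB1 efflux block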
ABCG2 inh: blocks JC-1 efflux by human ABCG2 transporter; inhibition, % at 6.6 µM; 190,000 compounds, 0.1% hits; AID 1325; IgMXP3 cells, flow cytometry; Q9UNQ0;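 active means inhibition above 80%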;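 further: 0% = DMSO and 100% = nicardipine control wells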
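Test system: IgMXP3 (ABCG2) plus far-red-tagged CCRF-Adr (ABCB1) cells. Reagent: JC-1 dye as substrate. Timing: 10 min exposure at 25 °C with rotation, no wash. Measured by: flow cytometric JC-1 green MFI at 530 nm. Read-out: percent efflux inhibition, scaled nicardipine 100% to DMSO 0%. Control set: nicardipine and DMSO wells.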
Numbers without * were called inactive. Unless noted, no stated cut-off is given here; in the data, active means inhibition above about 50%; inactive means the rest.

Screening O=C(Cc1nc2ccccc2[nH]1)c1ccc(Br)cc1 returned GSH fluor 19, L major viab 96.3*, PKD1 kinase inh -6.9, Avidin bead fluor 12, ABCB1 block 0.5 and ABCG2 inh 9.7.
CCOc1cc(/C=C(\CC(=O)O)c2nc3ccccc3s2)ccc1OC was read as GSH fluor 13, L major viab 98.2*, PKD1 kinase inh -5.7, Avidin bead fluor 10, ABCB1 block 0.2 and ABCG2 inh 1.9.
Cc1cccc2c1N(C(=O)c1ccco1)C(C)(C)c1ssc(=S)c1-2 was read as GSH fluor 26, L major viab -5.0, PKD1 kinase inh 12.8, Avidin bead fluor 9, ABCB1 block 1.5 and ABCG2 inh 1.9.
For Cc1cc(C)n(CC(=O)N2c3ccccc3Sc3ccccc32)n1 the results were GSH fluor 24, L major viab 61.1*, PKD1 kinase inh -2.2, Avidin bead fluor 11, ABCB1 block 0.6 and ABCG2 inh 1.6.
For NC1=NC(=O)/C(=C/c2cn(Cc3ccccc3)c3ccccc23)S1 the results were GSH fluor 13, L major viab 3.7, PKD1 kinase inh 8.3, Avidin bead fluor 12, ABCB1 block -0.1 and ABCG2 inh 0.7.
For O=S1(=O)CC(O)C(N=Nc2c(O)n(Cc3ccccc3)c3ccccc23)C1 (centres undefined) the results were Avidin bead fluor 5.
Screening CCC(=O)N(C)CCc1cc2c(c(OC)c1/C=N/NC(=O)c1ccc(Br)cc1)OCO2 returned GSH fluor 12, L major viab -6.3, PKD1 kinase inh -13.1, Avidin bead fluor 11, ABCB1 block 0.8 and ABCG2 inh 3.7.
Screening CCOC(=O)N1CCC(N2CCN(S(=O)(=O)c3ccc(Cl)cc3)CC2)CC1 returned GSH fluor 23, L major viab 95.4*, PKD1 kinase inh 0.2, Avidin bead fluor 36, ABCB1 block 0.8 and ABCG2 inh 2.6.
CC(NCCN(C)C)C(=O)C12CC3CC(CC(C3)C1)C2 (centres undefined) was read as Avidin bead fluor 4.
`CCCC1CCc2c(c3ccccc3[nH]c2=O)O1` (centres undefined) gave GSH fluor 47, L major viab -2.1, PKD1 kinase inh 3.2, Avidin bead fluor 5, ABCB1 block 0.4 and ABCG2 inh 2.7.
`CN(C)CC1CCCCC1OC(=O)c1ccc(Br)cc1` (centres undefined) gave GSH fluor 13, L major viab 74.4*, PKD1 kinase inh 3.4, Avidin bead fluor 14, ABCB1 block 0.4 and ABCG2 inh -0.1.
`COc1ccc(C2CC(=O)C(C(c3ccc(O)cc3)C3C(=O)CC(c4ccc(OC)cc4)CC3=O)C(=O)C2)cc1` (centres undefined) gave Avidin bead fluor 7.
`COC(=O)C1=C(C)N(c2ccc(C)c(C)c2)/C(=C/c2ccco2)C1=O` gave GSH fluor 19, L major viab 61.4*, PKD1 kinase inh -2.3, Avidin bead fluor 11, ABCB1 block 2.4 and ABCG2 inh 7.0.
`O=C(Nc1ccc2c(c1)OCO2)C1CCN(C(=O)CSc2ncnc3ccccc23)CC1` gave L major viab 78.6* and PKD1 kinase inh -17.7.
For Cc1ccc(CN2CCN(Cc3cnn(-c4ccc(F)cc4)c3)CC2CCO)o1 (centres undefined) the results were GSH fluor 9, L major viab -1.7, PKD1 kinase inh 8.1, Avidin bead fluor 10, ABCB1 block 1.4 and ABCG2 inh 3.5.
For COc1ccc(CNC(=O)C(CCSC)NS(=O)(=O)c2ccccc2F)cc1 (centres undefined) the results were GSH fluor 29, L major viab 1.4, PKD1 kinase inh -3.5, Avidin bead fluor 7, ABCB1 block 0.2 and ABCG2 inh 0.3.
For COc1cc(NCCCCCCCN)c2ncccc2c1 the results were GSH fluor 1, L major viab 100.3*, PKD1 kinase inh 5.5, Avidin bead fluor 5, ABCB1 block 1.1 and ABCG2 inh 2.2.
O=C(NCc1cccnc1)c1cccc(Cl)c1 was read as GSH fluor 23, L major viab -7.0, PKD1 kinase inh -4.4, Avidin bead fluor 14, ABCB1 block 1.3 and ABCG2 inh 5.1.
For Cc1ccc(C2CN(C)C3(C(=O)Nc4ccccc43)C23COc2ccccc2C3=O)cc1 (centres undefined) the results were GSH fluor 14, L major viab 29.4, PKD1 kinase inh 4.2, Avidin bead fluor 9, ABCB1 block 0.8 and ABCG2 inh 1.4.
CCOC(=O)c1c(C)oc2c(CN3CCN(C)CC3)c(Br)c(OC)c(O)c12 was read as GSH fluor 14, L major viab 100.4*, PKD1 kinase inh 4.0, Avidin bead fluor 15, ABCB1 block 1.5 and ABCG2 inh 1.6.
CCc1ccccc1NC(=O)c1ccccc1Sc1ccc([N+](=O)[O-])cc1Cl was read as GSH fluor 8, L major viab 96.8*, PKD1 kinase inh -8.3, Avidin bead fluor 13, ABCB1 block 4.5 and ABCG2 inh 17.9.
`Cc1ccc(S(=O)(=O)N2CCOCC2)cc1NC(=O)CNCC1CCCCC1` gave GSH fluor 13, L major viab 74.0*, PKD1 kinase inh 0.8, Avidin bead fluor 10, ABCB1 block 2.1 and ABCG2 inh 1.0.
For O=C(NCCC1=CCCCC1)C(=O)NCC1OCCCN1S(=O)(=O)c1ccccc1 (centres undefined) the results were GSH fluor 10, L major viab 95.7*, PKD1 kinase inh -6.5, Avidin bead fluor 14, ABCB1 block 0.8 and ABCG2 inh 14.6.
`Nc1nc(NCCCN2CCOCC2)nc(Nc2ccc(F)cc2)c1[N+](=O)[O-]` gave GSH fluor 7, L major viab 51.8*, PKD1 kinase inh -3.8, Avidin bead fluor 2, ABCB1 block 3.4 and ABCG2 inh 12.0.
CCCCCn1c(N2CCN(Cc3ccccc3)CC2)nc2c1c(=O)[nH]c(=O)n2C was read as GSH fluor 11, L major viab 99.9*, PKD1 kinase inh -14.9, Avidin bead fluor 11, ABCB1 block 0.9 and ABCG2 inh 12.8.
Screening Cc1ccc(C(=O)C(OC(=O)c2c(C)cc(=O)oc2C)c2ccccc2)cc1 (centres undefined) returned GSH fluor 19, L major viab -4.8, PKD1 kinase inh 5.2, Avidin bead fluor 13, ABCB1 block 0.9 and ABCG2 inh 3.9.
`O=C(c1ccc(Cl)cc1)C1CCCN(Cc2cccn2-c2cccnc2)C1` (centres undefined) gave GSH fluor 12, L major viab 86.7*, PKD1 kinase inh -4.8, Avidin bead fluor 9, ABCB1 block 4.0 and ABCG2 inh 2.8.
Screening CC1=CC(C)(C)N2C(=O)C(=Nc3ccc(O)cc3)c3cccc1c32 returned Avidin bead fluor 8.
